Laboratory results published in ChEMBL document CHEMBL1126854, “A series of penicillin derived C2-symmetric inhibitors of HIV-1 proteinase: synthesis, mode of interaction, and structure-activity relationships” (J Med Chem, 1993).

Experiments:
[1] = Plasma clearance in Beagles dog at a dose of 1 mg/kg given intravenously; format: ADME, organism-based, Canis lupus familiaris; set-up: dose 1 mg/kg, route intravenous; conditions: beagle, iv
Method in brief: (§1)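 Single intravenous dose in a vehicle of ethanol (10–20%), polyethyleneglycol (10%) and saline. Doses were 5 mg/kg for CD rats (n = 2 per time point), 1 mg/kg for beagles (n = 2) and 5 mg/kg for cynomolgus monkeys (n = 2). Plasma t1/2, plasma clearance and steady-state volume of distribution were derived.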

[2] = Volume of distribution in Cynomolgus monkey at a dose of 5 mg/kg given intravenously; format: ADME, organism-based, Macaca fascicularis; set-up: dose 5 mg/kg, route intravenous; conditions: in vivo, iv, read-out: Distribution; method in brief: as §1
[3] = tested on: MT4; assay: Inhibition of cytopathic effect of HIV-1 strain RF in MT-4 cell culture; format: functional, cell-based; conditions: Homo sapiens
Method in brief: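 MT-4 cells at 10^6 cells/mL in RPMI 1640 were infected with HIV-1 RF at moi 2×10^-3 (5×10^4 cells/well). Compound in Me2SO was diluted in 10-fold steps from 100 to 0.01 μg/mL. Cells were kept 7 days at 37 °C, 5% CO2, then given MTT for 60 min. Acidified 2-propanol was added and A540 read. EC50 for 50% inhibition of formazan conversion is the mean of duplicates; toxicity was assayed at the same concentrations.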

[4] = Volume of distribution in Beagles dog at a dose of 1 mg/kg given intravenously; format: ADME, organism-based, Canis lupus familiaris; set-up: dose 1 mg/kg, route intravenous; conditions: beagle, in vivo, iv, read-out: Distribution; method in brief: as §1
[5] = Volume of distribution in CD rat at a dose of 5 mg/kg given intravenously; format: ADME, organism-based; set-up: dose 5 mg/kg, route intravenous; conditions: in vivo, iv, read-out: Distribution; method in brief: as §1
[6] = tested on: Human immunodeficiency virus 1; assay: Inhibitory effects on HIV-1 induced syncytium formation in C8166 cells; format: functional, organism-based; conditions: Human immunodeficiency virus 1, C8166
Method in brief: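 C8166 cells were infected with HIV-1 RF at moi 1×10^-3 and plated at 10^5 cells/well. Compound in Me2SO was serially diluted in RPMI 1640 from 50 to 0.05 μg/mL. Cells were kept 3–4 days at 37 °C, 5% CO2, and checked daily for syncytia. Syncytia were scored against untreated infected controls, and EC50 was calculated as 50% reduction of cytopathic effect.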

[7] = Half-life in CD rat at a dose of 5 mg/kg given intravenously; format: ADME, organism-based; set-up: dose 5 mg/kg, route intravenous; conditions: in vivo, iv; method in brief: as §1
[8] = Plasma clearance in CD rat at a dose of 5 mg/kg given intravenously; format: ADME, organism-based; set-up: dose 5 mg/kg, route intravenous; conditions: iv; method in brief: as §1
[9] = Half-life in Beagles dog at a dose of 1 mg/kg given intravenously; format: ADME, organism-based, Canis lupus familiaris; set-up: dose 1 mg/kg, route intravenous; conditions: beagle, in vivo, iv; method in brief: as §1
[10] = Plasma clearance in Cynomolgus monkey at a dose of 5 mg/kg given intravenously; format: ADME, organism-based, Macaca fascicularis; set-up: dose 5 mg/kg, route intravenous; conditions: iv; method in brief: as §1
[11] = Half-life in Cynomolgus monkey at a dose of 5 mg/kg given intravenously; format: ADME, organism-based, Macaca fascicularis; set-up: dose 5 mg/kg, route intravenous; conditions: in vivo, iv; method in brief: as §1
[12] = biological target: Human immunodeficiency virus type 1 protease (Human immunodeficiency virus 1, UniProt Q72874); assay: Inhibitory activity against HIV-1 Protease
Method in brief: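 Buffer: 20 mM MES pH 6.0, 2 M NaCl, 5 mM DTT, 2 mM EDTA. Compounds in 25% Me2SO over a concentration range. Incubated 60 min at 37 °C with shaking, then filtered; released radioactivity counted by scintillation. IC50 from duplicate means, standardized to a reference-compound control.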

SMILES	EC50 [3]	EC50 [6]	IC50 [12]	also measured
CCNC(=O)[C@@H](NC(=O)Cc1ccccc1)[C@@H]1N[C@@H](C(=O)NCCNC(=O)[C@@H]2N[C@@H]([C@H](NC(=O)Cc3ccccc3)C(=O)NCC)SC2(C)C)C(C)(C)S1	5400 nM	1100 nM		clearance [1]: 300 mL/min; Vd [2]: 17 L; Vd [4]: 50 L; Vd [5]: 2.8 L; half-life [7]: 5 h; clearance [8]: 12 mL/min; half-life [9]: 4 h; clearance [10]: 200 mL/min; half-life [11]: 1.2 h
CC1(C)S[C@H]([C@H](NC(=O)Cc2ccccc2)C(=O)N2CCCCC2)N[C@H]1C(=O)NCCNC(=O)[C@@H]1N[C@@H]([C@H](NC(=O)Cc2ccccc2)C(=O)N2CCCCC2)SC1(C)C	1800 nM	230 nM	6.9 nM	
CCNC(=O)[C@@H](NS(=O)(=O)Cc1ccccc1)[C@@H]1N[C@@H](C(=O)NCCNC(=O)[C@@H]2N[C@@H]([C@H](NS(=O)(=O)Cc3ccccc3)C(=O)NCC)SC2(C)C)C(C)(C)S1	32000 nM	13000 nM	58 nM	
CCNC(=O)[C@@H](NC(=O)c1ccccc1-c1ccccc1)[C@@H]1N[C@@H](C(=O)NCCNC(=O)[C@@H]2N[C@@H]([C@H](NC(=O)c3ccccc3-c3ccccc3)C(=O)NCC)SC2(C)C)C(C)(C)S1	30 nM	170 nM	9.9 nM	
CN(C)c1ccc(CNC(=O)[C@@H](NC(=O)Cc2ccccc2)[C@@H]2N[C@@H](C(=O)NCCNC(=O)[C@@H]3N[C@@H]([C@H](NC(=O)Cc4ccccc4)C(=O)NCc4ccc(N(C)C)cc4)SC3(C)C)C(C)(C)S2)cc1	< 10 nM	20 nM	47 nM	
CC1(C)S[C@H]([C@H](NC(=O)Cc2ccccn2)C(=O)NCc2ccc(Cl)cc2Cl)N[C@H]1C(=O)NCCNC(=O)[C@@H]1N[C@@H]([C@H](NC(=O)Cc2ccccn2)C(=O)NCc2ccc(Cl)cc2Cl)SC1(C)C	530 nM	240 nM	14 nM	
CC1(C)S[C@H]([C@H](NC(=O)Cc2ccccc2)C(=O)NCC2CCCCC2)N[C@H]1C(=O)NCCNC(=O)[C@@H]1N[C@@H]([C@H](NC(=O)Cc2ccccc2)C(=O)NCC2CCCCC2)SC1(C)C	8200 nM	60 nM	40 nM	
CN(C)c1ccc(CNC(=O)[C@@H](NC(=O)c2ccccc2-c2ccccc2)[C@@H]2N[C@@H](C(=O)NCCNC(=O)[C@@H]3N[C@@H]([C@H](NC(=O)c4ccccc4-c4ccccc4)C(=O)NCc4ccc(N(C)C)cc4)SC3(C)C)C(C)(C)S2)cc1	< 10 nM	30 nM	0.23 nM	
